This is an account of results in ChEMBL document CHEMBL1155708, “Isoaurostatin, a novel topoisomerase inhibitor produced by Thermomonospora alba” (J Nat Prod, 2001).

In experiment [1] the target is T1, DNA topoisomerase 1 (Mus musculus, UniProt Q04750).
T1 sequence (Q04750 whole entry): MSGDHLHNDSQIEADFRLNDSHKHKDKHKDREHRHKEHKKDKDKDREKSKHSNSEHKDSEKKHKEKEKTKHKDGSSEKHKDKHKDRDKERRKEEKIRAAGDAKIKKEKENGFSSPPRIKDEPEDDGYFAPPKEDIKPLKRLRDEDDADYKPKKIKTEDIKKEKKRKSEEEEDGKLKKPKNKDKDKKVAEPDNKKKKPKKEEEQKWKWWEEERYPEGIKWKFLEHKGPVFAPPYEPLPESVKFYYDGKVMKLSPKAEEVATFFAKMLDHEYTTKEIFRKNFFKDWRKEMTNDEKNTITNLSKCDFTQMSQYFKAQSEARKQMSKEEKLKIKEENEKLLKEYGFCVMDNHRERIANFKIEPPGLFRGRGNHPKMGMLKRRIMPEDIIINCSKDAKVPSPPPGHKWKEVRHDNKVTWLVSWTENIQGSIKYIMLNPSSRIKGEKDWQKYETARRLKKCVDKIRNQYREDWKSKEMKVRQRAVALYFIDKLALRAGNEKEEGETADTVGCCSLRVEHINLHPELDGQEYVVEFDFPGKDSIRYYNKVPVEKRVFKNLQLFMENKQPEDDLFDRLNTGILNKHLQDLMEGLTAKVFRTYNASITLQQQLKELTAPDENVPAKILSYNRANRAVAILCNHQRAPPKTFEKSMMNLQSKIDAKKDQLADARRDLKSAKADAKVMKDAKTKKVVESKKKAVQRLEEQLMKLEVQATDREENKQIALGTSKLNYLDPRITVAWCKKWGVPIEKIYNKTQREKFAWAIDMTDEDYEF
Briefly: Inhibition topoisomerase 1 in mouse NIH/3T3 cells assessed as conversion of supercoiled pBR322 DNA to relaxed form. Type of experiment: cell-based, NIH3T3. The method, boiled down: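 Enzyme source: Vero or NIH3T3 cells cultured 5 days, washed in PBS and pelleted (1 × 10^6 cells). Lysed 30 min on ice in 200 µL buffer (10 mM Tris-HCl pH 7.5, MgCl2, EGTA, AEBSF, β-mercaptoethanol, 0.5% CHAPS, 10% glycerin); the cleared supernatant relaxed supercoiled pBR322. Gel densitometry; IC50 is the amount halving activity.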

Experiment [2] has as its target T2, Type II restriction enzyme BamHI (Bacillus amyloliquefaciens, UniProt P23940).
T2 sequence (P23940 whole entry): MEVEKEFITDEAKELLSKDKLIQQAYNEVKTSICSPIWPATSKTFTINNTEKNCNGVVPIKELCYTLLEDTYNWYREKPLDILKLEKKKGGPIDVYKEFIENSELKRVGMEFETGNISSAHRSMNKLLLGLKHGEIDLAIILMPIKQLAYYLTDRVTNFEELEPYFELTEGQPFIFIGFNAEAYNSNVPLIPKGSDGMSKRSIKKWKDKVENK
The experiment is described as follows: Inhibition of Bacillus amyloliquifaction Bam H1 assessed as undigested supercoiled pBR322 DNA concentration. The essentials: (§1)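 Restriction enzyme or nuclease activity followed as the remaining undigested supercoiled pBR322 DNA (or RNA) after reaction.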

The target in experiment [3] is Type II restriction enzyme EcoRI (Escherichia coli, UniProt P00642). The experiment is described as follows: Inhibition of Escherichia coli Eco R1 assessed as undigested supercoiled pBR322 DNA concentration. The method, boiled down: as §1
The target in experiment [4] is T3, DNA topoisomerase (Bos taurus, UniProt A0JN73).
T3 sequence (A0JN73 whole entry): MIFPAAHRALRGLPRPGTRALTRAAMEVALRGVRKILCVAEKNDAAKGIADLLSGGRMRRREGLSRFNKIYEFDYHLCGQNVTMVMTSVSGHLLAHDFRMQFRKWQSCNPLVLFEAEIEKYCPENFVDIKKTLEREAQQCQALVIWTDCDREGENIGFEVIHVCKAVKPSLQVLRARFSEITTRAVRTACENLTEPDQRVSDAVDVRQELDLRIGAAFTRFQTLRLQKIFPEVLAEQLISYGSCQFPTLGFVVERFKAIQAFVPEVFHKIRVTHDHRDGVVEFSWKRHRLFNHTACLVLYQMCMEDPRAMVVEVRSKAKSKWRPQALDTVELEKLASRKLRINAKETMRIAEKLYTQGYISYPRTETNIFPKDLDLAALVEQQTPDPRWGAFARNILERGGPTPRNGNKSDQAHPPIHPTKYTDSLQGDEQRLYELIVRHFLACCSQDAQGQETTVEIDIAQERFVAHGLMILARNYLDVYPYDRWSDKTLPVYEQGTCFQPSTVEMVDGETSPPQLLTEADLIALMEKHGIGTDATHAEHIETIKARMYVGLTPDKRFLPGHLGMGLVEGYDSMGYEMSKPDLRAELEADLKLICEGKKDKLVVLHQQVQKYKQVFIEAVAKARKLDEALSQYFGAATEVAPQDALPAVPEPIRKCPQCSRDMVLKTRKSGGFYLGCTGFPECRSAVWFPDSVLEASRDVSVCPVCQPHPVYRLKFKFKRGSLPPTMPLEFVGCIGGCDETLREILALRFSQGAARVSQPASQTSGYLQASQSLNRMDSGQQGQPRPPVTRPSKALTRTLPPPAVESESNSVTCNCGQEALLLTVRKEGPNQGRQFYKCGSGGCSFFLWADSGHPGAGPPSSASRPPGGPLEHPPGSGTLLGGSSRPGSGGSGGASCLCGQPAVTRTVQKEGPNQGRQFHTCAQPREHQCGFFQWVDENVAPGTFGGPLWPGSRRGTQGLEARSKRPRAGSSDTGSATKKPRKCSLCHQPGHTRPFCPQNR
Briefly: Inhibition calf thymus gland topoisomerase 1 assessed as conversion of supercoiled pBR322 DNA to relaxed form.

Experiment [5] deals with T4, Type II restriction enzyme PstI (Providencia stuartii, UniProt P00640).
T4 sequence (P00640 whole entry): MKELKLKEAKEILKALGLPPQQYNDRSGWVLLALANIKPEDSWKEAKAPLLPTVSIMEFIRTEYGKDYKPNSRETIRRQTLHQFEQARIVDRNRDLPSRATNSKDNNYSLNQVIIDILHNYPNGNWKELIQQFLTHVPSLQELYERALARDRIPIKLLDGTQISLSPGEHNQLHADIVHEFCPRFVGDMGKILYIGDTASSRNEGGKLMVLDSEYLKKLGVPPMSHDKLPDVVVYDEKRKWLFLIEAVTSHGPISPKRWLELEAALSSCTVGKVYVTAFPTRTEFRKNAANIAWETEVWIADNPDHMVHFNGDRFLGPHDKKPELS
Briefly: Inhibition of Providencia stuartii Pst 1 assessed as undigested supercoiled pBR322 DNA concentration. The essentials:
as §1

Experiment [6] concerns the target Telomerase reverse transcriptase (Homo sapiens, UniProt O14746). The experiment is described as follows: Inhibition of telomerase from human COLO201 cell.
For experiment [7], the target named is Deoxyribonuclease-1 (Bos taurus, UniProt P00639). Briefly: Inhibition of bovine pancreas DNase 1 assessed as undigested supercoiled pBR322 DNA concentration. The method, boiled down:
as §1

Experiment [8] concerns the target DNA topoisomerase 2-alpha (Homo sapiens, UniProt P11388). The experiment is described as follows: Inhibition human placenta topoisomerase 2 assessed as conversion of supercoiled pBR322 DNA to relaxed form.
The nature of experiment [9]: Inhibition of wheat germ topoisomerase 1 assessed as conversion of supercoiled pBR322 DNA to relaxed form. More on the design: species or system Triticum aestivum.

Type II restriction enzyme EcoRI, sequence (P00642 whole entry): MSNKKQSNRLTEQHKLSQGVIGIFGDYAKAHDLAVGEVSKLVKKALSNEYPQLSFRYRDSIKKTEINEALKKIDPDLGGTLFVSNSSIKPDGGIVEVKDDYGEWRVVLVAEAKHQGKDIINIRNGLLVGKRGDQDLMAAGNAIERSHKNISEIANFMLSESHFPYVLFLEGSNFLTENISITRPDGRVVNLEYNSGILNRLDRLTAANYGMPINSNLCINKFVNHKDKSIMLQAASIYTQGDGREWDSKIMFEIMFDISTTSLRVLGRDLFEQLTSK
Deoxyribonuclease-1, sequence (P00639 whole entry): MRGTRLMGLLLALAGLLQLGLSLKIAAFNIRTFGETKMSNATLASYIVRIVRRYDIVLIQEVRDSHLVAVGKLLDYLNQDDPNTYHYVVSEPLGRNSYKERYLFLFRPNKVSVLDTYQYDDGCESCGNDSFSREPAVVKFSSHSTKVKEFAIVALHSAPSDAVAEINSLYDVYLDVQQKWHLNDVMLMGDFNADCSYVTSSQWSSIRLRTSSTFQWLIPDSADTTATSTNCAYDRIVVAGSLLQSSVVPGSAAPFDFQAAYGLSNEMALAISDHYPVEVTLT
Telomerase reverse transcriptase, sequence (O14746 whole entry): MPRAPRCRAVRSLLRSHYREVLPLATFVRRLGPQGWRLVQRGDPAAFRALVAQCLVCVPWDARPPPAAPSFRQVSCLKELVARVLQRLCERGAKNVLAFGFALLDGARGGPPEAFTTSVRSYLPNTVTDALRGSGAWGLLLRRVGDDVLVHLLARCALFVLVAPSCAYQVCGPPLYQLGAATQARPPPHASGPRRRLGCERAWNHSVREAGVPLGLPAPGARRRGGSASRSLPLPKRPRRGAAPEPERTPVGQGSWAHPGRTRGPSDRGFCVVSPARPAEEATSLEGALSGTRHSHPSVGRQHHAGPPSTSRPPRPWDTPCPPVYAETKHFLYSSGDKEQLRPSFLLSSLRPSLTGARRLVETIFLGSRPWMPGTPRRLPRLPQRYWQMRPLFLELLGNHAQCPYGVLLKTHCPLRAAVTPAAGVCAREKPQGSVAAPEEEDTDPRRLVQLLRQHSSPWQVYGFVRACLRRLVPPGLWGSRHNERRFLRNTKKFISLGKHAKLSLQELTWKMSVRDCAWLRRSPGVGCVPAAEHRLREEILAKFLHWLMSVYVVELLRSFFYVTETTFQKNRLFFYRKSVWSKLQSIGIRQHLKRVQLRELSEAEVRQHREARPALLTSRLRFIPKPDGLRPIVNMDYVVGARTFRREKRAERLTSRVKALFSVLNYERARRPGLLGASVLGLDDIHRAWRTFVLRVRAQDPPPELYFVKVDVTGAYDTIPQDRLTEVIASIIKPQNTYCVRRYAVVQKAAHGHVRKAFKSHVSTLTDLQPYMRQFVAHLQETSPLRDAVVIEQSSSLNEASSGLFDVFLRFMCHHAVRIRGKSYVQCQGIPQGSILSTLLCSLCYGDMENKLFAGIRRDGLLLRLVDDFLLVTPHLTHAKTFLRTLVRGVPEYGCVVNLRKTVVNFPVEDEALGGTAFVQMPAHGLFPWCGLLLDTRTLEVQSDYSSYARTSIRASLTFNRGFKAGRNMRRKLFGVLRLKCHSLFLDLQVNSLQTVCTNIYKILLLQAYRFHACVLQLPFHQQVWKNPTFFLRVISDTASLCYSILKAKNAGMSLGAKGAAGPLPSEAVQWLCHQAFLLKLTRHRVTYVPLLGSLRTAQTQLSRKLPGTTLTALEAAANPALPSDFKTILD
DNA topoisomerase 2-alpha, sequence (P11388 whole entry): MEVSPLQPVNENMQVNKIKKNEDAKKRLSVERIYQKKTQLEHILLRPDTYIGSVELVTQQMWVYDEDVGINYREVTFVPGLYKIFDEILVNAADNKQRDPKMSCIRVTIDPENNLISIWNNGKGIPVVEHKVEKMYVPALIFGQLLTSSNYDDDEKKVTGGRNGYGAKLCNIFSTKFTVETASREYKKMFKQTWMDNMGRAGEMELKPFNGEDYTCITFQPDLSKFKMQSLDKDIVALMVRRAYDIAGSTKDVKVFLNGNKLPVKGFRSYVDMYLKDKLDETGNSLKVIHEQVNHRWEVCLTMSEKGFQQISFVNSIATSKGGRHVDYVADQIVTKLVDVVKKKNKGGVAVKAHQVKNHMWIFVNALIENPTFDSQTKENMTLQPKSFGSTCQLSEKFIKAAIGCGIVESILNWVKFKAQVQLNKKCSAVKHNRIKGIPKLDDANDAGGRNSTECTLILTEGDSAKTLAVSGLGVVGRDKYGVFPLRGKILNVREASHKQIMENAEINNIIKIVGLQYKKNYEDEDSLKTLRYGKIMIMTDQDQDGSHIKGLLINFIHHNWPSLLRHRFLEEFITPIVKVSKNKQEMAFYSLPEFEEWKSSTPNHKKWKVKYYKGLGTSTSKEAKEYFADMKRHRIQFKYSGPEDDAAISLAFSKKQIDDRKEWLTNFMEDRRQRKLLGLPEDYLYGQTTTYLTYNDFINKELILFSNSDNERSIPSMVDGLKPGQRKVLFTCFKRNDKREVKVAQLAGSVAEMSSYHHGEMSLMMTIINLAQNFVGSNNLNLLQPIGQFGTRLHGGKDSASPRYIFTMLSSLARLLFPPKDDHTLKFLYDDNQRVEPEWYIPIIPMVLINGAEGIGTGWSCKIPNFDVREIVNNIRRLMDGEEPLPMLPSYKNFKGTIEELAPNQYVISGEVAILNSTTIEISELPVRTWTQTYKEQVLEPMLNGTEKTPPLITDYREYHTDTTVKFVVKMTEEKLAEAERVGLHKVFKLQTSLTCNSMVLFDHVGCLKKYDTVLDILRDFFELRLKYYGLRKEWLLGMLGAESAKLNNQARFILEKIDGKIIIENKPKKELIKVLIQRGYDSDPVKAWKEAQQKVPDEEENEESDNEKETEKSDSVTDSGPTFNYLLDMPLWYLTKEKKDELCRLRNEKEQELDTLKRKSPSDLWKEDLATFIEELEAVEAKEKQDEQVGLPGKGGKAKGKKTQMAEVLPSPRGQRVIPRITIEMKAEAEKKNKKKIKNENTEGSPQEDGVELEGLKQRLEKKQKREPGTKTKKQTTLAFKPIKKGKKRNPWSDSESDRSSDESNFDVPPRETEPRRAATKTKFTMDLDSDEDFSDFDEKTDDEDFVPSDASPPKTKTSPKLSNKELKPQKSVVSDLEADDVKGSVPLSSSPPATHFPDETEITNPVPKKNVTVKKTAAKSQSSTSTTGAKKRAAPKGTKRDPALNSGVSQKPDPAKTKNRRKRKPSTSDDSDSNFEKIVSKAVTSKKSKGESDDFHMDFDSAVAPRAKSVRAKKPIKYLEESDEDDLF

Usually IC50 stands for the concentration needed to halve the response being measured. Take `O=C1Oc2cc(O)ccc2/C1=C\c1ccc(O)cc1` [ISOAUROSTATIN]: the concentration for half-maximal inhibition (IC50) was more than 400 µM in [1]; more than 400 µM in [2]; more than 400 µM in [3]; 307 µM in experiment [4]; more than 400 µM in experiment [5]; more than 400 µM in experiment [6]. Moreover, the IC50 is more than 400 µM in experiment [7], more than 400 µM in experiment [8] and 67000 nM in [9].
As to `COc1cccc2c1C(=O)c1c(O)c3c(c(O)c1C2=O)C[C@@](O)(C(=O)CO)C[C@@H]3O[C@H]1C[C@H](N)[C@H](O)[C@H](C)O1` [DOXORUBICIN], the IC50 was more than 200 µM in experiment [1]; more than 200 µM in [2]; more than 200 µM in experiment [3]; more than 200 µM in [4]; more than 200 µM in experiment [5]; 73 µM in experiment [6]. Further, the IC50 is more than 200 µM in [7], 1 µM in experiment [8] and more than 200000 nM in [9].
In the case of `CC[C@@]1(O)C(=O)OCc2c1cc1n(c2=O)Cc2cc3ccccc3nc2-1` [CAMPTOTHECIN], the IC50 in [1] was 12 µM; in experiment [2], more than 300 µM; in experiment [3], more than 300 µM; in experiment [4], 17 µM; in [5] it was more than 300 µM; in experiment [6], more than 300 µM. The IC50 in experiment [7] is more than 300 µM; in experiment [9] it was 3000 nM.
In the case of `C=C1NC(=O)C(C)C(CCC(C)C(=O)/C=C/C(C)=C/CC(C)CCCCCCC)OC(=O)[C@H](CC(OS(=O)(=O)O)C(N)=O)NC(=O)[C@@H](C)CNC1=O` (stereo not given in full) [TOPOSTATIN], the IC50 in experiment [1] is 47 µM; in [2] it was 185 µM; in [3], more than 250 µM; in experiment [4] it was 17 µM; in [5], 19 µM; in experiment [6] it was more than 250 µM. Besides, the values for the IC50 in [7], in [8] and in experiment [9] were more than 250 µM, 4 µM and 1000 nM, respectively.
